ChEMBL document CHEMBL1150958, “Growth-inhibitory activities of benzofuran and chromene derivatives toward Tenebrio molitor” (1998)

Key:
Tenebrio molitor [1] = assay: Growth inhibition of last instar larvae of Tenebrio molitor assessed as successful pupation at 120 ug/larvae, applied topically measured every 24 hrs for 30 days; format: functional; design: scale not given: the % may be the effect or the level left
Procedure, shortened: (§1)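 Last-instar T. molitor larvae (113–160 mg, from a stock culture kept on wheat bran) were dosed once, topically on the ventral abdominal segments by microsyringe, with 2 µL acetone solution (120 µg compound per larva). Solvent-only controls were included. Larvae were unfed. Pupation and pupal-stage length were scored every 24 h to day 30. n = 60, mean (SE). Pupation was analysed by χ² test and pupal duration by Dunnett test.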

Tenebrio molitor [2] = assay: Growth inhibition of last instar larvae of Tenebrio molitor assessed as duration of pupal stage at 120 ug/larvae, applied topically measured every 24 hrs for 30 days; format: functional; procedure, shortened: as §1

SMILES	Activity (Tenebrio molitor [1])	Activity (Tenebrio molitor [2])
C=C(CO)[C@@H]1Cc2cc(C(C)=O)ccc2O1 [BITALIN A]	75%	8.6 days
C=C(COC(=O)/C=C/c1ccc(O)cc1)[C@@H]1Cc2cc(C(C)=O)ccc2O1	26%	10.5 days
CC(=O)c1ccc(O)c(C(=O)C=C(C)C)c1	75%	11.4 days
O=C(O)/C=C/c1ccccc1 [CINNAMIC ACID]	92%	8.7 days
CC(C)=CCc1cc(/C=C/C(=O)O)ccc1O [DRUPANIN]	63%	13 days
C=C(C)c1cc2cc(C(C)=O)c(O)cc2o1 [EUPARIN]	83%	10.5 days
C=C(CO)[C@@H]1Cc2cc(C(C)=O)c(O)cc2O1	73%	11.6 days
C=C(COC(C)=O)[C@@H]1Cc2cc(C(C)=O)c(O)cc2O1	73.3%	11.2 days
C=C(COC(C)=O)[C@@H]1Cc2cc(C(C)=O)ccc2O1	75%	9.8 days
COC(=O)/C=C/c1ccc2c(c1)CCC(C)(C)O2	87%	7 days
CC(C)CCc1cc(CCC(=O)O)ccc1O	50%	10.2 days
CC(=O)c1ccc2c(c1)C(=O)CC(C)(C)O2	87%	12.1 days
O=C(O)/C=C/c1ccc(O)cc1 [COUMARIC ACID]	87%	10 days
CC(=O)c1cc2c(cc1O)OC(C)(C)C=C2 [DEMETHYLENCECALIN]	66.6%	11.5 days
